For test [1], the system named is Salmonella typhimurium. In words: Antimutagenic activity in Salmonella Typhimurium TA1535 carrying pSK1002 containing umuC'-lacZ fused gene assessed as suppression of activated MeIQ-induced SOS response to alteration in DNA synthesis at 0.3 mM measured by beta-galactosidase activity by Umu test. In kind it is functional, Salmonella enterica subsp. enterica serovar Typhimurium. Summed up:
(§1)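 S. typhimurium TA1535/pSK1002 (umuC′-′lacZ fusion on the plasmid). The overnight culture was diluted 50-fold in fresh TGA medium and grown at 37 °C to A600 0.25-0.30. SOS induction was read as β-galactosidase activity in Miller units. The S9 mix used rat liver S9 (phenobarbital/5,6-benzoflavone-pretreated males) with G-6-P, NADH and NADPH cofactors.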

Test [2] concerns Salmonella typhimurium. In words: Antimutagenic activity in Salmonella Typhimurium TA1535 carrying pSK1002 containing umuC'-lacZ fused gene assessed as suppression of furyfuramide-induced SOS response to alteration in DNA synthesis measured by beta-galactosidase activity by Umu test. In kind it is functional, organism-based. The note with it: Salmonella enterica subsp. enterica serovar Typhimurium. The method in brief: as §1

Test [3] deals with Salmonella typhimurium. In words: Antimutagenic activity in Salmonella Typhimurium TA1535 carrying pSK1002 containing umuC'-lacZ fused gene assessed as suppression of activated MeIQ-induced SOS response to alteration in DNA synthesis at 0.6 mM measured by beta-galactosidase activity by Umu test. It is filed as functional, Salmonella enterica subsp. enterica serovar Typhimurium. The method in brief: as §1

Test [4] relates to Salmonella typhimurium. Kind of test: Antimutagenic activity in Salmonella Typhimurium TA1535 carrying pSK1002 containing umuC'-lacZ fused gene assessed as suppression of activated Trp-P-1-induced SOS response to alteration in DNA synthesis at 0.6 mM measured by beta-galactosidase activity by Umu test. It is filed as functional, Salmonella enterica subsp. enterica serovar Typhimurium. The method in brief: as §1

Test [5] has as its system Salmonella typhimurium. Kind of test: Antimutagenic activity in Salmonella Typhimurium TA1535 carrying pSK1002 containing umuC'-lacZ fused gene assessed as suppression of activated Trp-P-1-induced SOS response to alteration in DNA synthesis at 0.05 mM measured by beta-galactosidase activity by Umu test. In kind it is functional, Salmonella enterica subsp. enterica serovar Typhimurium. Summed up:
as §1

The subject of test [6] is Salmonella typhimurium. In words: Inhibition of activated Trp-P-1-induced SOS response to alteration in DNA synthesis in Salmonella Typhimurium TA1535 carrying pSK1002 containing umuC'-lacZ fused gene at 0.6 mM. Set-up: scale not given: the % may be the effect or the level left. In kind it is functional, Salmonella enterica subsp. enterica serovar Typhimurium. Summed up:
as §1

In test [7] the test system is Salmonella typhimurium. Kind of test: Antimutagenic activity in Salmonella Typhimurium TA1535 carrying pSK1002 containing umuC'-lacZ fused gene assessed as suppression of furyfuramide-induced SOS response to alteration in DNA synthesis at 0.6 mM measured by beta-galactosidase activity by Umu test. It is filed as functional, Salmonella enterica subsp. enterica serovar Typhimurium. The method in brief:
as §1

Test [8] relates to Salmonella typhimurium. In words: Antimutagenic activity in Salmonella Typhimurium TA1535 carrying pSK1002 containing umuC'-lacZ fused gene assessed as suppression of MeIQ-induced SOS response to alteration in DNA synthesis at 0.05 mM measured by beta-galactosidase activity by Umu test. In kind it is functional, Salmonella enterica subsp. enterica serovar Typhimurium. The method in brief:
as §1

The subject of test [9] is Salmonella typhimurium. Kind of test: Antimutagenic activity in Salmonella Typhimurium TA1535 carrying pSK1002 containing umuC'-lacZ fused gene assessed as suppression of MeIQ-induced SOS response to alteration in DNA synthesis measured by beta-galactosidase activity by Umu test. In kind it is functional, organism-based. The note with it: Salmonella enterica subsp. enterica serovar Typhimurium. The method in brief: as §1

The subject of test [10] is Salmonella typhimurium. In words: Inhibition of MeIQ-induced SOS response to alteration in DNA synthesis in Salmonella Typhimurium TA1535 carrying pSK1002 containing umuC'-lacZ fused gene at 0.6 mM. Set-up: scale not given: the % may be the effect or the level left. In kind it is functional, Salmonella enterica subsp. enterica serovar Typhimurium. Summed up:
as §1

Test [11] has as its system Salmonella typhimurium. Kind of test: Antimutagenic activity in Salmonella Typhimurium TA1535 carrying pSK1002 containing umuC'-lacZ fused gene assessed as suppression of MeIQ-induced SOS response to alteration in DNA synthesis at 0.1 mM measured by beta-galactosidase activity by Umu test. In kind it is functional, Salmonella enterica subsp. enterica serovar Typhimurium. Summed up:
as §1

In test [12] the test system is Salmonella typhimurium. Kind of test: Antimutagenic activity in Salmonella Typhimurium TA1535 carrying pSK1002 containing umuC'-lacZ fused gene assessed as suppression of 0.1 j/M2 UV light-induced SOS response to alteration in DNA synthesis at 0.1 mM measured by beta-galactosidase activity by Umu test. It is filed as functional, Salmonella enterica subsp. enterica serovar Typhimurium. The method in brief: as §1

Test [13] concerns Salmonella typhimurium. In words: Inhibition of MeIQ-induced SOS response to alteration in DNA synthesis in Salmonella Typhimurium TA1535 carrying pSK1002 containing umuC'-lacZ fused gene. The note with it: Salmonella enterica, read-out: ID50 (the source's name). In kind it is functional, Salmonella enterica subsp. enterica serovar Typhimurium. The method in brief: as §1
The subject of test [14] is Salmonella typhimurium. In words: Inhibition of activated MeIQ-induced SOS response to alteration in DNA synthesis in Salmonella Typhimurium TA1535 carrying pSK1002 containing umuC'-lacZ fused gene. In kind it is functional, Salmonella enterica subsp. enterica serovar Typhimurium. The note with it: Salmonella enterica, read-out: ID50 (the source's name). The method in brief: as §1

In test [15] the test system is Salmonella typhimurium. Kind of test: Antimutagenic activity in Salmonella Typhimurium TA1535 carrying pSK1002 containing umuC'-lacZ fused gene assessed as suppression of Trp-P-1-induced SOS response to alteration in DNA synthesis at 0.6 mM measured by beta-galactosidase activity by Umu test. In kind it is functional, Salmonella enterica subsp. enterica serovar Typhimurium. Summed up:
as §1

Test [16] relates to Salmonella typhimurium. In words: Antimutagenic activity in Salmonella Typhimurium TA1535 carrying pSK1002 containing umuC'-lacZ fused gene assessed as suppression of Trp-P-1-induced SOS response to alteration in DNA synthesis at 0.05 mM measured by beta-galactosidase activity by Umu test. It is filed as functional, Salmonella enterica subsp. enterica serovar Typhimurium. The method in brief: as §1

Test [17] has as its system Salmonella typhimurium. Kind of test: Antimutagenic activity in Salmonella Typhimurium TA1535 carrying pSK1002 containing umuC'-lacZ fused gene assessed as suppression of MeIQ-induced SOS response to alteration in DNA synthesis at 0.6 mM measured by beta-galactosidase activity by Umu test. It is filed as functional, Salmonella enterica subsp. enterica serovar Typhimurium. The method in brief:
as §1

The test system of test [18] is Salmonella typhimurium. In words: Antimutagenic activity in Salmonella Typhimurium TA1535 carrying pSK1002 containing umuC'-lacZ fused gene assessed as suppression of activated MeIQ-induced SOS response to alteration in DNA synthesis at 0.05 mM measured by beta-galactosidase activity by Umu test. In kind it is functional, Salmonella enterica subsp. enterica serovar Typhimurium. The method in brief: as §1

Activity calls are given as the source filed them. The calls are words filed in the database; no cut-off is given here.

On to `COc1cc(-c2cc(=O)c3c(OC)c(OC)c(OC)c(OC)c3o2)ccc1O`, for which the Activity in the test on Salmonella typhimurium [1] turned out to be 243.5 Miller_unit; in the test on Salmonella typhimurium [3], 224.2 Miller_unit; in the test on Salmonella typhimurium [4], 118.5 Miller_unit; in the test on Salmonella typhimurium [5], 283.7 Miller_unit; in the test with Salmonella typhimurium [6], 76.4%; in the test with Salmonella typhimurium [7], 443.7 Miller_unit. In addition, the Activity in the test with Salmonella typhimurium [8] is reported as 267.7 Miller_unit; in the test on Salmonella typhimurium [10] it was 80.9%; with Salmonella typhimurium [11] it was 232.6 Miller_unit; in the test on Salmonella typhimurium [12], 551.9 Miller_unit; with Salmonella typhimurium [15], 168.9 Miller_unit; with Salmonella typhimurium [16], 299.6 Miller_unit. For the same compound, the Activity with Salmonella typhimurium [17] is 163.9 Miller_unit; in the test on Salmonella typhimurium [18], 394 Miller_unit. Also, the result in the test on Salmonella typhimurium [2] and in the test on Salmonella typhimurium [9] was Active. In addition, the IC50 in the test on Salmonella typhimurium [13] came to 40 µM; in the test with Salmonella typhimurium [14] it was 300 µM.

For the origin of these results see ChEMBL document CHEMBL1148948, “Biotransformation of nobiletin by Aspergillus niger and the antimutagenic activity of a metabolite, 4'-hydroxy-5,6,7,8,3'-pentamethoxyflavone” (2004).
